According to ChEMBL document CHEMBL1955778, “Design and synthesis of novel 7-aminoquinazoline derivatives: antitumor and anticonvulsant activities” (Bioorg Med Chem Lett, 2012):
Activity calls are given as the source filed them. The calls are words filed in the database; no cut-off is given here.

Assays:
HL-60(TB) = test: Growth inhibition of human HL-60(TB) cells at 10 uM relative to control; assay type: functional; settings: read-out: GI
Outline: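 Single-dose screen at 10 μM across the 60-cell-line tumour panel. Percent growth inhibition = 100 minus percent growth activity relative to untreated control.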

HCC 2998 = test: Growth inhibition of human HCC2998 cells at 10 uM relative to control; assay type: functional; settings: read-out: GI
Outline: (§1)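 Each cell line in a 60-line human tumour panel exposed to one 10 μM concentration. Growth inhibition percentage computed as 100 minus the percentage activity relative to control.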

MCF7 = test: Growth inhibition of human MCF7 cells at 10 uM relative to control; assay type: functional; settings: read-out: GI; outline: as §1
Mus musculus [1] = test: Anticonvulsant activity in mouse assessed as protection against strychnine-induced seizure at 1 mmol/kg, ip administered 30 min prior to strychnine-challenge measured after 60 mins relative to control; assay type: functional
COLO 205 = test: Growth inhibition of human COLO205 cells at 10 uM relative to control; assay type: functional, cell-based; outline: as §1
Malme-3M = test: Growth inhibition of human MALME-3M cells at 10 uM relative to control; assay type: functional; settings: read-out: GI; outline: as §1
OVCAR-8 = test: Growth inhibition of human OVCAR8 cells at 10 uM relative to control; assay type: functional; settings: read-out: GI; outline: as §1
ACHN = test: Growth inhibition of human ACHN cells at 10 uM relative to control; assay type: functional; settings: read-out: GI; outline: as §1
SR = test: Growth inhibition of human SR cells at 10 uM relative to control; assay type: functional; settings: read-out: GI
Outline: (§2)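 Single-dose screen across the 60-cell-line human tumor panel at 10 μM. Growth inhibition is reported as a percentage, taken as 100 minus the % growth relative to untreated control.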

SNB-75 = test: Growth inhibition of human SNB75 cells at 10 uM relative to control; assay type: functional; settings: read-out: GI; outline: as §2
MOLT-4 = test: Growth inhibition of human MOLT4 cells at 10 uM relative to control; assay type: functional; settings: read-out: GI; outline: as §1
RPMI-8226 = test: Growth inhibition of human RPMI8226 cells at 10 uM relative to control; assay type: functional; settings: read-out: GI; outline: as §1
NCI-H226 = test: Growth inhibition of human NCI-H226 cells at 10 uM relative to control; assay type: functional; settings: read-out: GI; outline: as §1
SF-295 = test: Growth inhibition of human SF295 cells at 10 uM relative to control; assay type: functional; settings: read-out: GI; outline: as §1
UO-31 = test: Growth inhibition of human UO31 cells at 10 uM relative to control; assay type: functional; settings: read-out: GI; outline: as §2
NCI-H322M = test: Growth inhibition of human NCI-H322M cells at 10 uM relative to control; assay type: functional; settings: read-out: GI; outline: as §1
U-251 = test: Growth inhibition of human U251 cells at 10 uM relative to control; assay type: functional; settings: read-out: GI; outline: as §2
[2] = Growth inhibition of human Hs 578T cells at 10 uM relative to control; assay type: functional; settings: read-out: GI; outline: as §1
PC-3 = test: Growth inhibition of human PC3 cells at 10 uM relative to control; assay type: functional; settings: read-out: GI; outline: as §1
CAKI-1 = test: Growth inhibition of human CAKI-1 cells at 10 uM relative to control; assay type: functional; settings: read-out: GI; outline: as §1
CCRF-CEM = test: Growth inhibition of human CCRF-CEM cells at 10 uM relative to control; assay type: functional; settings: read-out: GI; outline: as §1
NCI-H23 = test: Growth inhibition of human NCI-H23 cells at 10 uM relative to control; assay type: functional; settings: read-out: GI; outline: as §1
Mus musculus [3] = test: Anticonvulsant activity in mouse assessed as protection against maximal electroshock-induced seizure at 1 mmol/kg, ip administered 30 min prior to maximal electroshock-challenge measured after 60 mins relative to control; assay type: functional
HOP-62 = test: Growth inhibition of human HOP62 cells at 10 uM relative to control; assay type: functional; settings: read-out: GI; outline: as §1
UACC-62 = test: Growth inhibition of human UACC62 cells at 10 uM relative to control; assay type: functional; settings: read-out: GI; outline: as §2
RXF 393 = test: Growth inhibition of human RXF393 cells at 10 uM relative to control; assay type: functional; settings: read-out: GI; outline: as §1
OVCAR-3 = test: Growth inhibition of human OVCAR3 cells at 10 uM relative to control; assay type: functional; settings: read-out: GI; outline: as §1
SF-539 = test: Growth inhibition of human SF539 cells at 10 uM relative to control; assay type: functional; settings: read-out: GI; outline: as §1
A498 = test: Growth inhibition of human A498 cells at 10 uM relative to control; assay type: functional; settings: read-out: GI; outline: as §1
HT-29 = test: Growth inhibition of human HT-29 cells at 10 uM relative to control; assay type: functional; settings: read-out: GI; outline: as §1
IGROV-1 = test: Growth inhibition of human IGROV1 cells at 10 uM relative to control; assay type: functional; settings: read-out: GI; outline: as §1
A549 = test: Growth inhibition of human A549 cells at 10 uM relative to control; assay type: functional; settings: read-out: GI; outline: as §1
NCI/ADR-RES = test: Growth inhibition of human NCI/ADR-RES cells at 10 uM relative to control; assay type: functional; settings: read-out: GI; outline: as §1
MDA-MB-435 = test: Growth inhibition of human MDA-MB-435 cells at 10 uM relative to control; assay type: functional; settings: read-out: GI; outline: as §1
K562 = test: Growth inhibition of human K562 cells at 10 uM relative to control; assay type: functional; settings: read-out: GI; outline: as §1
HCT-15 = test: Growth inhibition of human HCT15 cells at 10 uM relative to control; assay type: functional; settings: read-out: GI; outline: as §1
SK-OV-3 = test: Growth inhibition of human SKOV3 cells at 10 uM relative to control; assay type: functional; settings: read-out: GI; outline: as §1
T47D = test: Growth inhibition of human T47D cells at 10 uM relative to control; assay type: functional; settings: read-out: GI; outline: as §2
EKVX = test: Growth inhibition of human EKVX cells at 10 uM relative to control; assay type: functional; settings: read-out: GI; outline: as §1
HCT-116 = test: Growth inhibition of human HCT116 cells at 10 uM relative to control; assay type: functional; settings: read-out: GI; outline: as §1
SN12C = test: Growth inhibition of human SN12C cells at 10 uM relative to control; assay type: functional; settings: read-out: GI; outline: as §2
M14 = test: Growth inhibition of human M14 cells at 10 uM relative to control; assay type: functional; settings: read-out: GI; outline: as §1
NCI-H460 = test: Growth inhibition of human NCI-H460 cells at 10 uM relative to control; assay type: functional; settings: read-out: GI; outline: as §1
SNB-19 = test: Growth inhibition of human SNB19 cells at 10 uM relative to control; assay type: functional; settings: read-out: GI; outline: as §2
SK-MEL-5 = test: Growth inhibition of human SK-MEL-5 cells at 10 uM relative to control; assay type: functional; settings: read-out: GI; outline: as §1
OVCAR-4 = test: Growth inhibition of human OVCAR4 cells at 10 uM relative to control; assay type: functional; settings: read-out: GI; outline: as §1
OVCAR-5 = test: Growth inhibition of human OVCAR5 cells at 10 uM relative to control; assay type: functional; settings: read-out: GI; outline: as §1
LOX IMVI = test: Growth inhibition of human LOXIMVI cells at 10 uM relative to control; assay type: functional; settings: read-out: GI; outline: as §1
SK-MEL-28 = test: Growth inhibition of human SK-MEL-28 cells at 10 uM relative to control; assay type: functional; settings: read-out: GI; outline: as §1
SW-620 = test: Growth inhibition of human SW620 cells at 10 uM relative to control; assay type: functional; settings: read-out: GI; outline: as §2
SF-268 = test: Growth inhibition of human SF268 cells at 10 uM relative to control; assay type: functional; settings: read-out: GI; outline: as §1
[4] = Growth inhibition of human 786-O cells at 10 uM relative to control; assay type: functional; settings: 786-0, read-out: GI; outline: as §1
DU-145 = test: Growth inhibition of human DU145 cells at 10 uM relative to control; assay type: functional; settings: read-out: GI; outline: as §1
UACC-257 = test: Growth inhibition of human UACC257 cells at 10 uM relative to control; assay type: functional; settings: read-out: GI; outline: as §2
MDA-MB-231 = test: Growth inhibition of human MDA-MB-231 cells at 10 uM relative to control; assay type: functional; settings: read-out: GI; outline: as §1
KM12 = test: Growth inhibition of human KM12 cells at 10 uM relative to control; assay type: functional; settings: read-out: GI; outline: as §1
Mus musculus [5] = test: Anticonvulsant activity in mouse assessed as protection against pentylenetetrazol-induced seizure at 1 mmol/kg, ip administered 30 min prior to pentylenetetrazol-challenge measured after 60 mins relative to control; assay type: functional

With `Cc1ccccc1-n1c(C)nc2cc(NC(=O)c3ccc(Cl)cc3)ccc2c1=O` the inhibition of growth at 10 µM (HL-60(TB)) was 35.5%, the inhibition of growth at 10 µM (HCC 2998) was 19.1% and the inhibition of growth at 10 µM (MCF7) was 42.2%. For the same molecule, the Activity (Mus musculus [1]) was 0%, the “growth inhibition (GI)” value (COLO 205) was “inactive” and the inhibition of growth at 10 µM (Malme-3M) was 56.5%. It also gave an inhibition of growth at 10 µM (OVCAR-8) of 16%, an inhibition of growth at 10 µM (ACHN) of 52% and an inhibition of growth at 10 µM (SR) of 26.3%. For the same molecule, the inhibition of growth at 10 µM (SNB-75) was 21.2%, the inhibition of growth at 10 µM (MOLT-4) was 29.3% and the inhibition of growth at 10 µM (RPMI-8226) was 55.4%. The inhibition of growth at 10 µM (NCI-H226) was 12%, the inhibition of growth at 10 µM (SF-295) was 40.3% and the inhibition of growth at 10 µM (UO-31) was 22.2%. The inhibition of growth at 10 µM (NCI-H322M) was 6%, the inhibition of growth at 10 µM (U-251) was 32.4% and the inhibition of growth at 10 µM [2] was 17.9%. The inhibition of growth at 10 µM (PC-3) was 39.8%, the inhibition of growth at 10 µM (CAKI-1) was 41.2% and the inhibition of growth at 10 µM (CCRF-CEM) was 47.3%. It also gave an inhibition of growth at 10 µM (NCI-H23) of 35.7%, an Activity (Mus musculus [3]) of 50% and an inhibition of growth at 10 µM (HOP-62) of 3%. For the same molecule, the inhibition of growth at 10 µM (UACC-62) was 57.8%, the inhibition of growth at 10 µM (RXF 393) was 23.2% and the inhibition of growth at 10 µM (OVCAR-3) was 41.1%. For the same molecule, the inhibition of growth at 10 µM (SF-539) was 31.8%, the inhibition of growth at 10 µM (A498) was 39.4% and the inhibition of growth at 10 µM (HT-29) was 38.1%. For the same molecule, the inhibition of growth at 10 µM (IGROV-1) was 21.4%, the inhibition of growth at 10 µM (A549) was 27.8% and the inhibition of growth at 10 µM (NCI/ADR-RES) was 17.6%. For the same molecule, the inhibition of growth at 10 µM (MDA-MB-435) was 56.4%, the inhibition of growth at 10 µM (K562) was 44.2% and the inhibition of growth at 10 µM (HCT-15) was 36.3%. The inhibition of growth at 10 µM (SK-OV-3) was 16.8%, the inhibition of growth at 10 µM (T47D) was 71% and the inhibition of growth at 10 µM (EKVX) was 48.5%. It also gave an inhibition of growth at 10 µM (HCT-116) of 25.2%, an inhibition of growth at 10 µM (SN12C) of 32.4% and an inhibition of growth at 10 µM (M14) of 32.3%. It also gave an inhibition of growth at 10 µM (NCI-H460) of 27.5%, an inhibition of growth at 10 µM (SNB-19) of 24.2% and an inhibition of growth at 10 µM (SK-MEL-5) of 99.1%. For the same molecule, the inhibition of growth at 10 µM (OVCAR-4) was 69.9%, the inhibition of growth at 10 µM (OVCAR-5) was 24.1% and the inhibition of growth at 10 µM (LOX IMVI) was 31.6%. The inhibition of growth at 10 µM (SK-MEL-28) was 20.4%, the inhibition of growth at 10 µM (SW-620) was 14% and the inhibition of growth at 10 µM (SF-268) was 32.3%. For the same molecule, the inhibition of growth at 10 µM [4] was 32.4%, the inhibition of growth at 10 µM (DU-145) was 12.4% and the inhibition of growth at 10 µM (UACC-257) was 40.3%. The inhibition of growth at 10 µM (MDA-MB-231) was 42.7%, the inhibition of growth at 10 µM (KM12) was 24.4% and the Activity (Mus musculus [5]) was 0%.
